core dimer inh: inhibitors of HCV core protein dimerization, primary screen, biochemical, TR-FRET, high-throughput. inhibition, % at 5 µM. TR-FRET GST/Flag-core106 dimerization, 1536-well. AID 1899, 2009. 300,000 tested, 0.33% active;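 active means inhibition above the mean of all tested compounds plus 3 SD, set per screening campaign, cut at about 45% in these data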
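test system = GST/Flag-tagged HCV core106 proteins | probe or stimulus = Eu donor and XL665 acceptor anti-tag antibodies | times = compound-protein-antibody incubation 4 h at 22.5 °C | signal = TR-FRET, excitation 340 nm, emission 617 and 671 nm | measure = percent inhibition of core106 dimerization signal | controls = wells lacking GST-core106 and wells with excess unlabelled core106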
HSF-1 act: HSF-1 activators, primary screen, NIH3T3-HGL cells, MG132 stress, luminescence, single point; activation, % at 9 µM; 300,000 tested, 1.7% active; NIH3T3-HGL HSF-1 luciferase reporter, 8 h; 100% = twice DMSO control signal;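 active means mean replicate activation of at least 50% with a set share of replicates each reaching 50%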;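 further: 0% = median of the neutral control wells and 100% = twice that signal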
HSP90 inh: HSP90 inhibitors, primary screen, cell lysate, luminescence; Heat shock protein HSP 90 (rabbit reticulocyte lysate; luciferase refolding); Rabbit reticulocyte lysate, luciferase refolding luminescence, 3 h; inhibition, % at 5.6 µM; 290,000 tested, 0.91% active;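 active means inhibition above the screen-wide mean plus 3 SD, computed separately per campaign, cut at about 16% in these data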;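 further: 0% = DMSO wells and 100% = 60 µM geldanamycin wells; inhibitors lower the luminescence because luciferase stays unfolded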
DNA FID counter: compounds displacing fluorescent DNA intercalator, primary screen, artefact control for HCV NS3 helicase inhibitor project, biochemical, FID fluorescence. DNA fluorescent intercalator displacement. inhibition, % at 7.9 µM. 290,000 tested, 0.17% active; in the data active means inhibition above about 37%;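 further: 0% = vehicle and 100% = reference compound; higher means more ethidium bromide displaced from hairpin DNA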
HSF1 inh: HSF1 inhibitors in luciferase reporter cells, primary screen, cell-based, NIH3T3, luminescence; NIH3T3-HGL HSE-luciferase, MG132-induced, luminescence 8 h; hits give low values; activity change, negative = inhibition, % at 7.5 µM (by protocol); 300,000 tested, 0.77% active; AID 2098, 2009;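 active means more than half of replicate wells show activity change below -50%, luminescence cut by over half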;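 further: luciferase reports HSF-1 transcriptional activity via heat shock element; 0% = median of DMSO wells and -100% = zero luminescence signal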
NS3 helicase inh: inhibitors of HCV NS3 helicase, primary screen, biochemical, Cy5 molecular beacon fluorescence | AID 1800, 2009 | NS3 helicase DNA unwinding | inhibition, % at 10.9 µM | 290,000 tested, 0.56% active;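 active means inhibition above the mean of all tested compounds plus 3 SD, set per campaign, cut at about 35% in these data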;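 further: 0% = DMSO wells and 100% = thioflavine S control wells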
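Assay system – hepatitis C virus NS3 helicase domain fragment enzyme · Buffer or medium – MOPS pH 6.5, MgCl2, DTT, Tween20, BSA · Reagent – Cy5/quencher beacon DNA duplex and ATP to start · Compound – single 10.9 µM dose · Timing – 1 h at 25 °C · Technique – Cy5 beacon fluorescence read at start and 1 h · Measure – % inhibition of unwinding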
* hit, by the source's call; nt = no result shown. Most compounds without a hit are left out; they make up all but 3.9% or so of the library.

SMILES	core dimer inh	HSF-1 act	HSP90 inh	DNA FID counter	HSF1 inh	NS3 helicase inh
CC(C)Cn1c(SCC(=O)Nc2cc(Cl)c(Cl)cc2Cl)nc(O)cc1=O	18	-4	nt	nt	-4	nt
CC(=O)N(/N=C1\Sc2ccccc2C1=O)c1ccccc1	nt	nt	11	3	nt	1
COc1ccc(-c2cc3c(=O)n(CC(=O)NCc4ccc(Cl)cc4)ncn3n2)cc1	-9	6	3	-3	0	8
C/C(CC(=O)Nc1ccc2ccccc2c1)=N\NC(=O)c1cnccn1	2	74*	0	-5	30	-9
O=C(Nc1ccc(Cl)cc1)N1CCC(c2ccccc2)C1 (stereo unspecified)	-1	76*	0	-11	58	-5
COc1cc(/C=C/C(=O)OCC(=O)NCCC2=CCCCC2)ccc1O	-1	16	2	-27	11	8
Cn1cccc1C(=O)OCc1csc(-c2ccccc2)n1	3	63*	7	-15	15	3
CN(C)CCCNc1cc(-c2ccccc2)nc2cc(-c3cccc(F)c3)nn12	-4	39	0	40*	14	-31
O=C(COc1ccccc1)Nc1cccc(-c2nnc(-c3ccccc3)o2)c1	11	36	nt	nt	19	nt
O=C(Cc1ccc([N+](=O)[O-])cc1)NC1CCCCCC1	-6	29	-4	1	-1	6
Nc1c(C(=O)O)sc2nc3c(cc12)CCCC3	3	-5	-3	-18	0	33
COc1ccc(CN(C(=O)CN2C(=O)c3ccccc3S2(=O)=O)C(C(=O)NCC2CCCO2)c2ccco2)cc1 (stereo unspecified)	-1	0	-3	-42	-3	-1
CC(Cc1ccccc1)C(=O)Nc1ccccc1 (stereo unspecified)	-23	-71	4	-5	-65*	1
O=C(N/N=C/c1cccnc1)c1ccc2c(c1)OCO2	-3	-67	-2	-5	-59*	2
COc1ccc(/C=C(/CC(=O)NCc2ccc(Cl)cc2)c2nc3ccccc3s2)cc1	31	3	1	-7	1	2
Cc1nc2cc(NC(=O)CCS(=O)(=O)c3ccccc3)ccc2s1	10	52*	5	-9	22	4
Cc1nnc(SCC(=O)N2CCCC2)n(N)c1=O	0	-16	-2	2	-3	14
O=C(Nc1ccc2ccccc2c1)c1cc(F)c(F)cc1Cl	-3	59*	-3	-6	53	-8
CCc1nnc(NC(=O)c2cc(-c3ccccn3)nc3ccccc23)s1	1	-16	-1	-21	-8	-2
COc1ccc(OC)c2sc(N(CCCN(C)C)C(=O)c3ccc(S(=O)(=O)N4CCc5ccccc5C4)cc3)nc12	-11	-69	nt	nt	-69*	nt
FC(F)(F)c1cc(-c2ccco2)nc2ncnn12	-6	4	-3	-1	2	-6
COc1ccccc1NC(=S)N(Cc1ccco1)Cc1cc2cccc(C)c2[nH]c1=O	-4	119*	-1	-10	60	15
CCc1ccc2c(c1)C(c1ccc([N+](=O)[O-])cc1)=NNC(c1ccc(F)cc1)=N2	3	59*	1	1	42	4
CN(C1CCCCC1)S(=O)(=O)c1ccc(-n2cnnn2)cc1	-4	32	2	-6	10	2
O=C(C#Cc1ccccc1)c1ccco1	1	-96	5	-10	-96*	-3
SMILES	core dimer inh	HSF-1 act	HSP90 inh	DNA FID counter	HSF1 inh	NS3 helicase inh
CCOC(=O)Cc1csc(NC(=O)CCCC(=O)O)n1	-3	-1	1	-10	-3	0
CN(CC(=O)Nc1ccccc1C(F)(F)F)C(=O)CCc1nc2ccccc2c(=O)[nH]1	-3	-5	nt	nt	-2	nt
CCn1c(SCC(=O)N/N=C\c2ccccc2OCC(=O)O)nnc1-c1ccc(Cl)cc1	5	-2	5	-44	-4	16
Cc1nc(N2CCOCC2)sc1C=O	0	-7	3	2	-4	-2
N#C/C(=C/c1ccc(N2CCCCCC2)o1)c1ccc(F)cc1	7	114*	2	-22	93	15
CNC(=S)N/N=C/c1c(Cl)cccc1Cl	-3	-67	2	-11	-59*	4
COc1ccc(N(CC(=O)NC2CCCCC2)C(=O)c2ccc(C)s2)cc1OC	1	71*	-2	-28	20	-3
COc1ccc(-c2nn(-c3ccccc3)cc2/C=C(\C#N)C(N)=O)cc1[N+](=O)[O-]	54*	2	0	5	2	2
Cc1ccc(NS(=O)(=O)c2cc(C(=O)N3CCc4ccccc4C3)ccc2Cl)cc1	8	67*	-1	-24	31	-3
O=C(NCCC1CCCCN1S(=O)(=O)c1ccc(F)cc1)C(=O)Nc1ccccc1F (stereo unspecified)	-1	-75	nt	nt	-67*	nt
S=C(NCCCc1ccccc1)NC1CCCCC1	1	4	-1	-20	4	-3
O=C(OCn1ncc(Br)c(Br)c1=O)c1c(F)cccc1F	-47	-96	3	-1	-95*	0
